Data from ChEMBL document CHEMBL2203202, “Angucyclines from an insect-derived actinobacterium Amycolatopsis sp. HCa1 and their cytotoxic activity” (Bioorg Med Chem Lett, 2012).
Structures can show the parent of a compound that is named as a salt. The source made the active and inactive calls. No cut-off for these calls is given here.

Assays:
Assay type in all cases: functional, cell-based
BGC-823 [1] = assay: Cytotoxicity against human BGC823 cells up to 100 uM after 48 hrs by MTT assay
Procedure, shortened: (§1)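 Cell lines obtained from a provincial disease-control centre. Compounds (HPLC-DAD purity over 95%) dissolved in DMSO and tested against the cells. Viability read by MTT colorimetric assay and expressed as IC50. Doxorubicin HCl served as positive control and compound-free medium as negative control. Each test was run three times.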

[2] = Cytotoxicity against human GHOST-R5X4 cells after 48 hrs by MTT assay; conditions: GHOST-R5X4, 48 h; procedure, shortened: as §1
HepG2 [3] = assay: Cytotoxicity against human HepG2 cells up to 100 uM after 48 hrs by MTT assay; procedure, shortened: as §1
A-375 [4] = assay: Cytotoxicity against human A375 cells up to 100 uM after 48 hrs by MTT assay; procedure, shortened: as §1
KB [5] = assay: Cytotoxicity against human KB cells up to 100 uM after 48 hrs by MTT assay; procedure, shortened: as §1
A-375 [6] = assay: Cytotoxicity against human A375 cells after 48 hrs by MTT assay; conditions: A-375, 48 h; procedure, shortened: as §1
HepG2 [7] = assay: Cytotoxicity against human HepG2 cells after 48 hrs by MTT assay; conditions: HepG2, 48 h; procedure, shortened: as §1
KB [8] = assay: Cytotoxicity against human KB cells after 48 hrs by MTT assay; procedure, shortened: as §1
BGC-823 [9] = assay: Cytotoxicity against human BGC823 cells after 48 hrs by MTT assay; conditions: BGC-823, 48 h; procedure, shortened: as §1
GHOST-R5X4 = assay: Cytotoxicity against human GHOST-R5X4 cells up to 100 uM after 48 hrs by MTT assay; procedure, shortened: as §1

COc1cccc2c1C(=O)c1ccc3cc(C)cc(O)c3c1C2=O
Activity (BGC-823 [1]): inactive
IC50 [2]: 89 µM
Activity (HepG2 [3]): inactive
Activity (A-375 [4]): inactive
Activity (KB [5]): inactive

C[C@@]1(O)Cc2ccc3c(c2C(=O)[C@@H]1O)C(=O)c1cccc(O)c1C3=O
Activity (BGC-823 [1]): inactive
IC50 [2]: 37.6 µM
Activity (HepG2 [3]): inactive
Activity (A-375 [4]): inactive
Activity (KB [5]): inactive

COC(=O)C(O)C(C)(O)Cc1ccc2c(c1O)C(=O)c1cccc(O)c1C2=O (centres undefined)
Activity (A-375 [4]): inactive
Activity (KB [5]): inactive

Cc1cc(O[C@@H]2O[C@@H](C)[C@H](O)[C@@H](O)[C@H]2O)c2c3c(c(O)cc2c1)C(=O)c1c(O)cccc1C3=O
Activity (A-375 [4]): inactive
Activity (KB [5]): inactive

COc1cccc2c1C(=O)c1c(O)c3c(c(O)c1C2=O)C[C@@](O)(C(=O)CO)C[C@@H]3O[C@H]1C[C@H](N)[C@H](O)[C@H](C)O1 [DOXORUBICIN HYDROCHLORIDE]
IC50 (A-375 [6]): 0.73 µM
IC50 (HepG2 [7]): 1.11 µM
IC50 [2]: 5.73 µM
IC50 (KB [8]): 0.01 µM
IC50 (BGC-823 [9]): 0.01 µM

C[C@H]1O[C@H](O[C@]23C(=O)[C@@H](O)[C@](C)(O)C[C@@]2(O)C=CC2=C3C(=O)c3cccc(O)c3C2=O)CC[C@H]1O [SAKYOMICIN A]
IC50 (HepG2 [7]): 34.9 µM
Activity (A-375 [4]): inactive
Activity (KB [5]): inactive
IC50 (BGC-823 [9]): 15.1 µM
Activity (GHOST-R5X4): inactive

C[C@H]1O[C@H](O[C@]23C(=O)C[C@](C)(O)C[C@@]2(O)C=CC2=C3C(=O)c3cccc(O)c3C2=O)CC[C@H]1O [SAKYOMICIN C]
IC50 (A-375 [6]): 17.5 µM
IC50 (HepG2 [7]): 17.4 µM
IC50 [2]: 14 µM
Activity (KB [5]): inactive
IC50 (BGC-823 [9]): 11 µM

C[C@]1(O)CC(=O)c2c(ccc3c2C(=O)c2cccc(O)c2C3=O)C1 [TETRANGOMYCIN]
IC50 [2]: 17.7 µM
IC50 (KB [8]): 23.7 µM
Activity (HepG2 [3]): inactive
Activity (A-375 [4]): inactive
IC50 (BGC-823 [9]): 36.1 µM
